{"source": "ChEMBL document CHEMBL4007452", "about": "“Discovery of an Orally Selective Inhibitor of Signal Transducer and Activator of Transcription 3 Using Advanced Multiple Ligand Simultaneous Docking” (J Med Chem, 2017)", "key": {"Rattus norvegicus [1]": {"tested_on": "Rattus norvegicus", "test": "AUMC (0 to t) in Sprague-Dawley rat plasma at 10 mg/kg, po measured after 24 hrs by UPLC analysis", "format": "ADME, organism-based", "conditions": "in vivo", "summary_of_the_method": "(§1)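 Rat plasma sampled from 2 min to 24 h after a single i.v. (1 mg/kg) or p.o. (10 mg/kg) dose. Parameters were derived from the concentration-time profiles. The bioanalytical method was validated to FDA guidelines for selectivity, linearity, LLOQ, accuracy, precision, recovery, matrix effect and stability.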"}, "Mus musculus": {"tested_on": "Mus musculus", "test": "Toxicity in BALB/c nude mouse xenografted with human MDA-MB-231 cells assessed as liver damage at 2.5 to 10 mg/kg, po qd administered for 32 days by H&E staining based light microscopy", "format": "organism-based", "conditions": "in vivo, 768 h", "summary_of_the_method": "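6-week-old female athymic SPF BALB/c nude mice received 5 x 10^6 MDA-MB-231 cells s.c. in the flank. Oral treatment began once tumors reached about 100 mm3, with 8 mice per group and a saline vehicle control. […] Treatment lasted 32 days. Heart, liver, spleen, lung and kidney were fixed 48 h in 10% neutral-buffered formaldehyde, paraffin-embedded, cut at 5 µm, H&E-stained and examined by light microscopy.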"}, "MCF-10A": {"tested_on": "MCF-10A", "test": "Antiproliferative activity against human MCF10A cells after 24 hrs by MTT assay", "format": "cell-based", "summary_of_the_method": "(§2)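 Cells were seeded at 3000 per well and incubated 24 h at 37 °C. Compounds were added in triplicate with 10% FBS: 0.1-10 or 0.1-20 µM for cancer lines, 3.125-400 µM for MCF-10A. Viability was read by MTT absorbance at 595 nm, with IC50 fitted from the curves. DMSO stocks were 20 mM.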"}, "Rattus norvegicus [2]": {"tested_on": "Rattus norvegicus", "test": "AUMC (0 to t) in Sprague-Dawley rat plasma at 1 mg/kg, iv measured after 24 hrs by UPLC analysis", "format": "ADME, organism-based", "conditions": "in vivo", "summary_of_the_method": "as §1"}, "[3]": {"target": "T1, Signal transducer and activator of transcription 3 (Homo sapiens, UniProt P40763)", "T1 sequence (P40763 whole entry)": "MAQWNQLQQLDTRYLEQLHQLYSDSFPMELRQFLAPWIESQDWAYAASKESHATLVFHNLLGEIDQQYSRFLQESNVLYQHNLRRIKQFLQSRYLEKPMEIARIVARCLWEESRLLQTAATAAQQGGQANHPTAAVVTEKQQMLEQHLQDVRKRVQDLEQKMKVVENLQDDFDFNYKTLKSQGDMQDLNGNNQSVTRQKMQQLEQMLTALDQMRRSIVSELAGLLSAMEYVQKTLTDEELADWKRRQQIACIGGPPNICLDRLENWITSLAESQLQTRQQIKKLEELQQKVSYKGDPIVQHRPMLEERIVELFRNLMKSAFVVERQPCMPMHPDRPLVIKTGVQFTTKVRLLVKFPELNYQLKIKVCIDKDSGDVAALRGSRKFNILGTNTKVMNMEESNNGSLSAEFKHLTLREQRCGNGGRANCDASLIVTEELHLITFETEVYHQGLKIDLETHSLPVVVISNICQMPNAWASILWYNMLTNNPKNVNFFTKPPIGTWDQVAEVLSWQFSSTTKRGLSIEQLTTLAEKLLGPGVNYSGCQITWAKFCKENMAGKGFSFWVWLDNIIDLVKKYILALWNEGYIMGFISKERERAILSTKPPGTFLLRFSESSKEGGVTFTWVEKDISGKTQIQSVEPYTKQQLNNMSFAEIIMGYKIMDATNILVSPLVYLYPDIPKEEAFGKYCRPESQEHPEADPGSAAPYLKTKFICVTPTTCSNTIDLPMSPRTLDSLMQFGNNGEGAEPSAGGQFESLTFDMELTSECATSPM", "test": "Binding affinity to fluorescently labeled STAT3 (unknown origin) by MST-analysis", "summary_of_the_method": "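Labeled STAT3 protein held constant at 10-20 nM, titrated against up to 16 serial dilutions of unlabeled inhibitor. […] Protein was dye-labeled and freed of excess dye within 45 min. Equal volumes were mixed, loaded into glass capillaries and read by microscale thermophoresis.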"}, "[4]": {"target": "T2, Signal transducer and activator of transcription 5B (Homo sapiens) (UniProt P51692)", "T2 sequence (whole entry)": "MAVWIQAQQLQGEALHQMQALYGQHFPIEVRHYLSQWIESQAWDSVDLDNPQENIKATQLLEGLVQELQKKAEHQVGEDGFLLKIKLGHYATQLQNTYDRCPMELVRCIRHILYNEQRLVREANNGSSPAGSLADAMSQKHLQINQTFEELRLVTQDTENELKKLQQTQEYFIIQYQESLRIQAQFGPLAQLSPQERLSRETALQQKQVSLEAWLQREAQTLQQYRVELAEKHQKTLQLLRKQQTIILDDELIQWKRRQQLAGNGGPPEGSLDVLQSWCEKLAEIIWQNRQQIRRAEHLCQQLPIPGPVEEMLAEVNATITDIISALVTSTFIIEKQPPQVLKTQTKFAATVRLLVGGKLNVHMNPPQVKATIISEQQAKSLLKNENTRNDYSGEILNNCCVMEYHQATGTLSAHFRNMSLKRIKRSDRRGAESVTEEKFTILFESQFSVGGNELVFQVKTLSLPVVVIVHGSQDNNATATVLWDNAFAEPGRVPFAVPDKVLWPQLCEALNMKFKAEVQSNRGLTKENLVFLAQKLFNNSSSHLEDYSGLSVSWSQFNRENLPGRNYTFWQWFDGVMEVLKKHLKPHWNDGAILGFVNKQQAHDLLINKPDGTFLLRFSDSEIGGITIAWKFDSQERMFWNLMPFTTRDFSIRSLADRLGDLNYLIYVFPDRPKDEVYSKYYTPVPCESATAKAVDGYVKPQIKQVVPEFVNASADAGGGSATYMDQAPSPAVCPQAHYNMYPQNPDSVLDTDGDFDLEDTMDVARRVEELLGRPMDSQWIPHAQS", "test": "Binding affinity to STAT5B (unknown origin) after 30 mins by fluorescence polarization assay", "summary_of_the_method": "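A competitive fluorescence polarization assay measured displacement of fluorescent phosphopeptide from the SH2 domain of purchased STAT1 or STAT5 protein, using the corresponding peptides.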"}, "U2OS": {"tested_on": "U2OS", "test": "Antiproliferative activity against human U2OS cells after 24 hrs by MTT assay", "format": "functional, cell-based", "summary_of_the_method": "as §2"}, "[5]": {"target": "T1, Signal transducer and activator of transcription 3", "conditions": "5 to 10 uM"}, "[6]": {"test": "Antiproliferative activity against human UW426 cells after 24 hrs by MTT assay", "format": "functional, cell-based", "conditions": "UW426, 24 h", "summary_of_the_method": "as §2"}, "CCRF S-180": {"tested_on": "CCRF S-180", "test": "Anticancer activity against […] cells xenografted in BALB/c nude mouse assessed as reduction in tumor weight at 5 mg/kg, po measured after 21 days relative to vehicle control", "format": "functional", "parameters": "scale not given: the % may be the effect or the level left", "summary_of_the_method": "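Male mice, 4 weeks old, given s.c. flank S180 mouse sarcoma cells (3 x 10^6). From day 2, 10 mice per group received saline vehicle, oral drug at 5 mg/kg, or i.p. drug at 1 mg/kg, each dissolved in saline. Therapy ran 21 days; tumor weight and body weight were recorded.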"}, "MDA-MB-231": {"tested_on": "MDA-MB-231", "test": "Anticancer activity against human MDA-MB-231 cells xenografted in BALB/c nude mouse assessed as reduction in tumor volume at 5 mg/kg, po qd administered for 32 days", "format": "functional", "parameters": "scale not given: the % may be the effect or the level left", "conditions": "in the assay text read “tumor weight” for “tumor volume”"}, "[7]": {"test": "MRT (0 to infinity) in Sprague-Dawley rat plasma at 1 mg/kg, iv measured after 24 hrs by UPLC analysis", "format": "ADME, organism-based", "summary_of_the_method": "as §1"}, "[8]": {"test": "Oral bioavailability in Sprague-Dawley rat at 10 mg/kg measured after 24 hrs by UPLC analysis", "format": "ADME, organism-based", "conditions": "in vivo"}, "[9]": {"target": "Epidermal growth factor receptor (Homo sapiens) (UniProt P00533)", "sequence (P00533 whole entry)": "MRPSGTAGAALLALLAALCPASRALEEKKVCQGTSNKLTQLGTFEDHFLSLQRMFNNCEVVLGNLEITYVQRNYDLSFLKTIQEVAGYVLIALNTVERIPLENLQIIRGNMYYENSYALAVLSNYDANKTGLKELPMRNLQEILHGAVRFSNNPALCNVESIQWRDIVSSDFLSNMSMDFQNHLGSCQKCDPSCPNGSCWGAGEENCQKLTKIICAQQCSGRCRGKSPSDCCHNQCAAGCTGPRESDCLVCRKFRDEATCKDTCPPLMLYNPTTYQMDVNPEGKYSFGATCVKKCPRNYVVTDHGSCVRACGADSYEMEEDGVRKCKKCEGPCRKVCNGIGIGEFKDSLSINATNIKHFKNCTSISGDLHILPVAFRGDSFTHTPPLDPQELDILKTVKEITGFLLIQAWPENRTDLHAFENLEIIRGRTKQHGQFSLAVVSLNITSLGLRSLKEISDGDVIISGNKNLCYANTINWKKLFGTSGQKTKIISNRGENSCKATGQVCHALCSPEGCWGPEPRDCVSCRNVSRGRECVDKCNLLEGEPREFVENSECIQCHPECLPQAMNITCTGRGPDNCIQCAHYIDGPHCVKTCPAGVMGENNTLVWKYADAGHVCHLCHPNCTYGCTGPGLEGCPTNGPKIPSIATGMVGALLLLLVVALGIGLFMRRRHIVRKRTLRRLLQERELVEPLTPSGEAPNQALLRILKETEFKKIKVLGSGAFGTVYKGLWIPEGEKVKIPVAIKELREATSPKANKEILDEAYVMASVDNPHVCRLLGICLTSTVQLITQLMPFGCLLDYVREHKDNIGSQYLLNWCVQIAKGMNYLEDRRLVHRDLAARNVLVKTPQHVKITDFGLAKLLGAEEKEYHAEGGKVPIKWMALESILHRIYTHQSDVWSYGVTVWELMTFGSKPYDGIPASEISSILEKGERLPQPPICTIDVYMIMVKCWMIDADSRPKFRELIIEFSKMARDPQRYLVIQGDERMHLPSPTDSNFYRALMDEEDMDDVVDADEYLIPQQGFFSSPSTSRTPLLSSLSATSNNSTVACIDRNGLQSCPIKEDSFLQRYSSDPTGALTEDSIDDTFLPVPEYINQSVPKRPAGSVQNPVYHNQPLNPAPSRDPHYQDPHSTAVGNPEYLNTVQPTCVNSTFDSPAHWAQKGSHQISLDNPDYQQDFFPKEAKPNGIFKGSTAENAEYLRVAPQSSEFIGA", "test": "Inhibition of EGFR in human MDA-MB-231 cells assessed as reduction in p-Akt level at 2.5 to 5 uM after 12 hrs by immunoblot analysis", "format": "cell-based", "summary_of_the_method": "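MDA-MB-231 cells at 60–80% confluence were treated 12 h with 10% FBS at 2.5-10 µM or 2.5-5 µM, against a DMSO control. Whole-cell lysates were immunoblotted, with bands quantified as percent of control.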"}, "[10]": {"target": "T1, Signal transducer and activator of transcription 3", "conditions": "5 uM"}}, "note": "Activity calls are given as the source filed them. The calls are words filed in the database; no cut-off is given here."}
{"smiles": "NS(=O)(=O)c1cccc2c1C(=O)C=C(Nc1ccccc1N1CCNCC1)C2=O", "values": [{"measurement": "AUMCt", "setting": "Rattus norvegicus [1]", "result": 1622.6, "unit": "hr2.ng/ml"}, {"measurement": "Activity", "setting": "Mus musculus", "result": "Non-Toxic"}, {"measurement": "IC50", "setting": "MCF-10A", "result": 129, "unit": "µM"}, {"measurement": "AUMCt", "setting": "Rattus norvegicus [2]", "result": 109.3, "unit": "hr2.ng/ml"}, {"measurement": "Ki", "setting": "[3]", "result": 2.42, "unit": "µM"}, {"measurement": "Activity", "setting": "[4]", "result": "inactive"}, {"measurement": "IC50", "setting": "U2OS", "result": 1.5, "unit": "µM"}, {"measurement": "inhibition", "setting": "[5]", "result": "Active"}, {"measurement": "IC50", "setting": "[6]", "result": 1.2, "unit": "µM"}, {"measurement": "Activity", "setting": "CCRF S-180", "result": 72.74, "unit": "%"}, {"measurement": "Activity", "setting": "MDA-MB-231", "result": 60, "unit": "%"}, {"measurement": "MRT inf", "setting": "[7]", "result": 42.6, "unit": "min"}, {"measurement": "bioavailability", "setting": "[8]", "result": 44.7, "unit": "%"}, {"measurement": "inhibition", "setting": "[9]", "result": "inactive"}, {"measurement": "inhibition", "setting": "[10]", "result": "Tde"}]}
